For orientation: inhibition means how much of the control response was suppressed.

Test [1] addresses T1, Inhibitor of nuclear factor kappa-B kinase subunit epsilon (Homo sapiens) (UniProt Q14164).
T1 sequence (whole entry): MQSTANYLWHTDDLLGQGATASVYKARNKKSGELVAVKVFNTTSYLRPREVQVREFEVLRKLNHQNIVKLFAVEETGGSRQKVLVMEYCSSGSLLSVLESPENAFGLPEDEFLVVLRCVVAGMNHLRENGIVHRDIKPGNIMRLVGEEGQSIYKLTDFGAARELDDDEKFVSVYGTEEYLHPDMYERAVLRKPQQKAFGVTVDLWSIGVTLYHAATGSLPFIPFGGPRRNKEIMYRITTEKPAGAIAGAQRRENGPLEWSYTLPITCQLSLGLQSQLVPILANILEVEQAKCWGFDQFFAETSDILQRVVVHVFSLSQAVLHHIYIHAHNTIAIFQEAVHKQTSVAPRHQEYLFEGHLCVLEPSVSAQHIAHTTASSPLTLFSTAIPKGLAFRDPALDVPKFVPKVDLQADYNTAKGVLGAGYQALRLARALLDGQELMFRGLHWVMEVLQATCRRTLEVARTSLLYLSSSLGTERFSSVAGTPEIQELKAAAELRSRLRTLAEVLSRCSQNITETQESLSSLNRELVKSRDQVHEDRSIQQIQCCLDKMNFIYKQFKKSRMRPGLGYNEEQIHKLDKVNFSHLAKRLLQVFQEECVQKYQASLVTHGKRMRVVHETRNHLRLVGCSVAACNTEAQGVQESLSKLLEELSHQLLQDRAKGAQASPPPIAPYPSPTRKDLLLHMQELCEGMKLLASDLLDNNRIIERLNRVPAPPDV
The experiment in a line: Inhibition of human recombinant IKKe at 40 nM in presence of ATP by radiometric assay relative to control.

The target of test [2] is Misshapen-like kinase 1 (Homo sapiens) (UniProt Q8N4C8). The experiment in a line: Inhibition of human recombinant MINK at 40 nM in presence of ATP by radiometric assay relative to control.
Test [3] concerns the target Serine/threonine-protein kinase 26 (Homo sapiens) (UniProt Q9P289). The experiment in a line: Inhibition of human recombinant MST4 at 40 nM in presence of ATP by radiometric assay relative to control.
The target of test [4] is Serine/threonine-protein kinase SIK1 (Homo sapiens) (UniProt P57059). The experiment in a line: Inhibition of human recombinant SIK at 40 nM in presence of ATP by radiometric assay relative to control.
Chain of Serine/threonine-protein kinase SIK1 (Homo sapiens) (P57059 whole entry): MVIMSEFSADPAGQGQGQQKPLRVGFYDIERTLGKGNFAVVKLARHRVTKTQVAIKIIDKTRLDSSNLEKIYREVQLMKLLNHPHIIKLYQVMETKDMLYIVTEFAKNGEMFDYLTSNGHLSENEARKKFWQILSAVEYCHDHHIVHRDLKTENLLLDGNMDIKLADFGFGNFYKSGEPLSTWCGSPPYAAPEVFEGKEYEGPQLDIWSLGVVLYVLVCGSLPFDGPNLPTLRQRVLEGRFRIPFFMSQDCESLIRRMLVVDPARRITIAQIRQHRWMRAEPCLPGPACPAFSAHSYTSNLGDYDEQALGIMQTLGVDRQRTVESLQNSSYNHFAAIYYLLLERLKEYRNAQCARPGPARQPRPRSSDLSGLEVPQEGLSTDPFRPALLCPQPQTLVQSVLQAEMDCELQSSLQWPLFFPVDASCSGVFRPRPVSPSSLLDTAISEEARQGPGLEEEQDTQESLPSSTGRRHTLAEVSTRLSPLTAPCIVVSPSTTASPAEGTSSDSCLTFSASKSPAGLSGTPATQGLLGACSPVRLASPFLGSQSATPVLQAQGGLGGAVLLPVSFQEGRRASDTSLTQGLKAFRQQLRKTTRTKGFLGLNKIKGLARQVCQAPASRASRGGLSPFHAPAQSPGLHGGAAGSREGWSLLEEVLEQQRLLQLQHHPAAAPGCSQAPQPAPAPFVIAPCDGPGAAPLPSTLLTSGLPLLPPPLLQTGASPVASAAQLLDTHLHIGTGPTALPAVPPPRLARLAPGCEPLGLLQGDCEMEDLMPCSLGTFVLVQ
Test [5] deals with Death-associated protein kinase 2 (Homo sapiens) (UniProt Q9UIK4). The test can be described thus: Inhibition of human recombinant DAPK2 at 40 nM related to control ULK1.
Chain of Death-associated protein kinase 2 (Homo sapiens) (Q9UIK4 whole entry, looked up): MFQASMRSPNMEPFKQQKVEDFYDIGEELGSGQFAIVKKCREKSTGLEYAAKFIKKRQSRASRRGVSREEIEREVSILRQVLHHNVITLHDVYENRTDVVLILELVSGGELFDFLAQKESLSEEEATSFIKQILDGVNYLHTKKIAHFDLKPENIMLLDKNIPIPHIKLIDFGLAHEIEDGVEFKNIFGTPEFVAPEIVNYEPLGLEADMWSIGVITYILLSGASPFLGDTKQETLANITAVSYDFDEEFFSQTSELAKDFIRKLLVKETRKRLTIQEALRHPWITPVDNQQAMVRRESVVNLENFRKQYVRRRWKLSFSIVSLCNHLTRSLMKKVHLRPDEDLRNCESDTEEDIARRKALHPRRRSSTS
The target in test [6] is Serine/threonine-protein kinase ATR (Homo sapiens) (UniProt Q13535). The experiment in a line: Inhibition of human recombinant ATR at 500 nM in presence of ATP by radiometric assay relative to control. Summed up: (§1)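 Panel of 327 recombinant human kinases, each assayed in vitro by radiometric activity assay in duplicate at a single inhibitor concentration per compound, chosen with reference to its ULK1 inhibition. Activity remaining was expressed as percent of vehicle control, and percent inhibition was calculated as 100 minus percent activity remaining.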
Chain of Serine/threonine-protein kinase ATR (Homo sapiens) (Q13535 whole entry, looked up): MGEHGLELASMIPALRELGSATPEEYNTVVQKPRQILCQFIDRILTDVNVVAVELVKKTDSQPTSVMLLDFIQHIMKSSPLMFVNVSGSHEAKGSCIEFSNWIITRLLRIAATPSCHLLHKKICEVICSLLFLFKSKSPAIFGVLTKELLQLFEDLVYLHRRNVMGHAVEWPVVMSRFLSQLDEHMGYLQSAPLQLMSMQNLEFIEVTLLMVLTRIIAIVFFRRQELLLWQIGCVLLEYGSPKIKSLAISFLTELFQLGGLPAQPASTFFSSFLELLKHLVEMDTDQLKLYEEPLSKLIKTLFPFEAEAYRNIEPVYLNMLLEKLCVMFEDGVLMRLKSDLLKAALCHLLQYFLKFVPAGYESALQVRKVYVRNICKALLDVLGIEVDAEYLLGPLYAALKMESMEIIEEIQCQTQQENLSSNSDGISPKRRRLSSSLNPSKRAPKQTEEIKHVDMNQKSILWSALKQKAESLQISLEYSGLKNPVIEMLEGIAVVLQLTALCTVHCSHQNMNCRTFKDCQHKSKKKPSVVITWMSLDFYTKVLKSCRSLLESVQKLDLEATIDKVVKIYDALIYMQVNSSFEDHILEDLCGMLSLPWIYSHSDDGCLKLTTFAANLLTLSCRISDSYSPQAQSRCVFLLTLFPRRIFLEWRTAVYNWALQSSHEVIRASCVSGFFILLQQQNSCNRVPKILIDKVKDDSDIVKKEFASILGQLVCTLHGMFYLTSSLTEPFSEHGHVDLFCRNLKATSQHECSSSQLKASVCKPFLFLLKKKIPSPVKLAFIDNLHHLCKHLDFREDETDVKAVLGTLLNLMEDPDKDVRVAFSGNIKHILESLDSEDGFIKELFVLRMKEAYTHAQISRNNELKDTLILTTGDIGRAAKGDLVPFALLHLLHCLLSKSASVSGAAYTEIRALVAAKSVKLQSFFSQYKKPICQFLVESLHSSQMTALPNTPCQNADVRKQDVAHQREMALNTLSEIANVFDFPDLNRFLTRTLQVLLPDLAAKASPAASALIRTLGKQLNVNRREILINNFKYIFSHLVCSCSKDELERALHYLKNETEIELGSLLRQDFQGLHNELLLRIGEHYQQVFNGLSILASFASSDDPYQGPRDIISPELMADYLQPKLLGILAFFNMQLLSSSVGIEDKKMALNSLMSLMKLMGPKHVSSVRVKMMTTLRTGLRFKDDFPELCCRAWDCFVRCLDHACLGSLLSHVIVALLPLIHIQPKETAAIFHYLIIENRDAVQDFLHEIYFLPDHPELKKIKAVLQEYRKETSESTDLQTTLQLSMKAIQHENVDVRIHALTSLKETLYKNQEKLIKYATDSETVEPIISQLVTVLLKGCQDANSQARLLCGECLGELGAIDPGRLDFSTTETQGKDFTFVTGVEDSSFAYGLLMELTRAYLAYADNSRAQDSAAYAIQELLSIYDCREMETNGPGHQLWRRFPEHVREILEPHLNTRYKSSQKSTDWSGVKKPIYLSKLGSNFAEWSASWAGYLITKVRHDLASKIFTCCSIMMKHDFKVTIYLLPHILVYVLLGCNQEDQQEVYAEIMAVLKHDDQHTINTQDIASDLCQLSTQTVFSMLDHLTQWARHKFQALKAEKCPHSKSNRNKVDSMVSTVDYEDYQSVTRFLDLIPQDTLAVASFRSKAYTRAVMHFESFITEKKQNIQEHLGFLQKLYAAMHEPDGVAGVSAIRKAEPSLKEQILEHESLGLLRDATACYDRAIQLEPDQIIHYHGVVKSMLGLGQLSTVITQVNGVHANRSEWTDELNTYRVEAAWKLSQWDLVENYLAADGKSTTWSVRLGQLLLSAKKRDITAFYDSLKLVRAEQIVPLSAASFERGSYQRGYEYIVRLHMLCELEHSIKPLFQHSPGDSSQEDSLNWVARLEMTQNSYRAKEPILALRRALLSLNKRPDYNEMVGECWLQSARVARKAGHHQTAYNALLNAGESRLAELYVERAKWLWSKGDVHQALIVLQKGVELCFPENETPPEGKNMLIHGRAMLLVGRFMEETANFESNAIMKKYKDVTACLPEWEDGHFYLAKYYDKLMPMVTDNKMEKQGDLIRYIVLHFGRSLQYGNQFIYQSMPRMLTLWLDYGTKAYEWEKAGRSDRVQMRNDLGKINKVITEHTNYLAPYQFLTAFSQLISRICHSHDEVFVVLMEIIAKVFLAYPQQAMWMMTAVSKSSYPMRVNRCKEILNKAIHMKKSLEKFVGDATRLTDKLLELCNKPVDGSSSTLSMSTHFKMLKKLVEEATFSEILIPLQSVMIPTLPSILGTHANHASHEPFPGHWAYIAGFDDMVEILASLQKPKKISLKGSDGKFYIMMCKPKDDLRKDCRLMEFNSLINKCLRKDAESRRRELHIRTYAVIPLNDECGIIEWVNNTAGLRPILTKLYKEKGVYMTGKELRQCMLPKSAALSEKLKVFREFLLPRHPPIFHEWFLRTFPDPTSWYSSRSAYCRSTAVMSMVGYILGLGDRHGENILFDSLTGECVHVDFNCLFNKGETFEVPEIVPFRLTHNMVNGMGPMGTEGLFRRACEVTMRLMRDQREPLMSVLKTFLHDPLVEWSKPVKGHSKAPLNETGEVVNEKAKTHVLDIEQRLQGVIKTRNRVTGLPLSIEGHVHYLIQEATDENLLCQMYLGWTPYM

Test [7] concerns the target Casein kinase II subunit alpha' (Homo sapiens) (UniProt P19784). The test can be described thus: Inhibition of human recombinant CK2a2 at 500 nM in presence of ATP by radiometric assay relative to control.
Test [8] has as its target Tyrosine-protein kinase Fyn (Homo sapiens) (UniProt P06241). The experiment in a line: Inhibition of human recombinant FYN at 500 nM in presence of ATP by radiometric assay relative to control.
For test [9], the target named is Dual specificity mitogen-activated protein kinase kinase 1 (Homo sapiens) (UniProt Q02750). The test can be described thus: Inhibition of human recombinant MAP2K1 at 500 nM in presence of ATP by radiometric assay relative to control.
For test [10], the target named is Calcium/calmodulin-dependent protein kinase type 1D (Homo sapiens) (UniProt Q8IU85). The experiment in a line: Inhibition of human recombinant CaMK1d at 500 nM related to control ULK1.
Chain of Calcium/calmodulin-dependent protein kinase type 1D (Homo sapiens) (Q8IU85 whole entry, looked up): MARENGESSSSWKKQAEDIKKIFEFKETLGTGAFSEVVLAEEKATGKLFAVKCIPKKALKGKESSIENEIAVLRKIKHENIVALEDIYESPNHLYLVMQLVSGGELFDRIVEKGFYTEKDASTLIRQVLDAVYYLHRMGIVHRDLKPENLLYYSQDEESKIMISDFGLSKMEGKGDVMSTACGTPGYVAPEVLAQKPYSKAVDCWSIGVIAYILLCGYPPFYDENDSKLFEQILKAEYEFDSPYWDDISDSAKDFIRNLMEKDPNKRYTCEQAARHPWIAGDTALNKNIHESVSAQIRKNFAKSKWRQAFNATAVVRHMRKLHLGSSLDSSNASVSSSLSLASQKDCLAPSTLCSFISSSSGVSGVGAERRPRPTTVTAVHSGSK
The target in test [11] is Receptor tyrosine-protein kinase erbB-2 (Homo sapiens) (UniProt P04626). The experiment in a line: Inhibition of human recombinant ErbB2 at 500 nM related to control ULK1.
Test [12] deals with Transcription initiation factor TFIID subunit 1-like (Homo sapiens) (UniProt Q8IZX4). The experiment in a line: Inhibition of human recombinant TAF1L at 500 nM related to control ULK1.
Test [13] has as its target T2, Serine/threonine-protein kinase A-Raf (Homo sapiens) (UniProt P10398).
T2 sequence (whole entry): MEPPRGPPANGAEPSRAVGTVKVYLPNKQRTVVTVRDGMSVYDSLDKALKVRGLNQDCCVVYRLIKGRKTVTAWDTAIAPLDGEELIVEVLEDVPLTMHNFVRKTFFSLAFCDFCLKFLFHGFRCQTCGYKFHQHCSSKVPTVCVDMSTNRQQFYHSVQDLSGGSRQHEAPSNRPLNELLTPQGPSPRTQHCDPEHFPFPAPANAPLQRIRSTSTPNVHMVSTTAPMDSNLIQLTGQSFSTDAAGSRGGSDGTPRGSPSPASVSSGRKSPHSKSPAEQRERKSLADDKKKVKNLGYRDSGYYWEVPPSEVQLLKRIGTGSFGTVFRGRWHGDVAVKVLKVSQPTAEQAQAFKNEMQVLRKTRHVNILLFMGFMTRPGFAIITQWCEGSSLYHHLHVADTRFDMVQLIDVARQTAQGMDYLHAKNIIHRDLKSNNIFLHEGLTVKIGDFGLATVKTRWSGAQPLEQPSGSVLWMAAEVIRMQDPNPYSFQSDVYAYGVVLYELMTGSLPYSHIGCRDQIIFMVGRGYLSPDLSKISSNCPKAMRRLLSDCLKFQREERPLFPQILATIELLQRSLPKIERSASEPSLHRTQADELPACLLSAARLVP
The experiment in a line: Inhibition of human recombinant ARAF at 15 nM in presence of ATP by radiometric assay relative to control. Summed up:
as §1

Test [14] concerns the target cAMP-dependent protein kinase catalytic subunit beta (Homo sapiens) (UniProt P22694). The experiment in a line: Inhibition of human recombinant PKACbeta at 15 nM in presence of ATP by radiometric assay relative to control.
In test [15] the target is Serine/threonine-protein kinase SIK3 (Homo sapiens) (UniProt Q9Y2K2). The experiment in a line: Inhibition of human recombinant QSK at 15 nM in presence of ATP by radiometric assay relative to control.
The target in test [16] is Death-associated protein kinase 2 (Homo sapiens) (UniProt Q9UIK4). The test can be described thus: Inhibition of human recombinant DAPK2 at 15 nM related to control ULK1.
In test [17] the target is Ephrin type-A receptor 4 (Homo sapiens) (UniProt P54764). The test can be described thus: Inhibition of human recombinant EphA4 at 15 nM related to control ULK1.
Test [18] addresses Protein kinase C delta type (Homo sapiens) (UniProt Q05655). The experiment in a line: Inhibition of human recombinant PKCd at 15 nM related to control ULK1.

Chain of Protein kinase C delta type (Homo sapiens) (Q05655 whole entry, looked up): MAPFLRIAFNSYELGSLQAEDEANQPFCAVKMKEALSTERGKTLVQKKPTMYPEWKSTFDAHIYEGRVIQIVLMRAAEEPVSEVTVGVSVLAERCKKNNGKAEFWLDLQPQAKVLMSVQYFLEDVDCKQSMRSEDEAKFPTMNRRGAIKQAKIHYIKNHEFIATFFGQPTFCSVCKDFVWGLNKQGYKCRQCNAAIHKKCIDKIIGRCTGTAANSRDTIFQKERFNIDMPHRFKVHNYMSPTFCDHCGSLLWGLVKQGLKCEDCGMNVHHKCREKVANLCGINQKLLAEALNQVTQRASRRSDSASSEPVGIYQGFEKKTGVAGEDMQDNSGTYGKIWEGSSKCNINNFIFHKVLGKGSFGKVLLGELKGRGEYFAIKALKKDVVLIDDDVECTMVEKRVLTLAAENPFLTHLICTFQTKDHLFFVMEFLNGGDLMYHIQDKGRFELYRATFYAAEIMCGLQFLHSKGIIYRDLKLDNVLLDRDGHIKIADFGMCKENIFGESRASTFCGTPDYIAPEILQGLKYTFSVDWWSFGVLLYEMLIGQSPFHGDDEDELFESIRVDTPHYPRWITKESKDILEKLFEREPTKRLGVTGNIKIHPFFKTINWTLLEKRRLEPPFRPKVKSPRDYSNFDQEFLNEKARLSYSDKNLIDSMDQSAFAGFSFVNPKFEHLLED

Turning to `O=C(N[C@@H](C1CC1)C(F)(F)F)c1cc(-c2cnn3cc(-c4ccc(F)cc4)cnc23)cs1`, the inhibition in test [1] amounted to 30%; in test [2], 7%; in test [3], 0%; in test [4], 20%. In test [5], the fold change (FC) was 0.

Turning to `CNC(=O)c1ccccc1Oc1nc(Nc2cc(OC)c(OC)c(OC)c2)ncc1Br`, the inhibition was determined as 0% in test [6], 5% in test [7], 19% in test [8] and 0% in test [9]. The values for the fold change (FC) in test [10], in [11] and in test [12] were 0.07, 0 and 0, respectively.

Turning to `CC(C)[C@H](NC(=O)c1cc(-c2cnn3cc(-c4ccc(OCCN5CCCCC5)cc4)cnc23)cs1)C(F)(F)F`, the results for the inhibition in [13], in [14] and in test [15] were 6%, 0% and 86%, respectively. The fold change (FC) turned out to be 0.07 in [16], 0 in test [17] and 0 in [18].

These data come from ChEMBL document CHEMBL5653631, “A Potent and Selective ULK1 Inhibitor Suppresses Autophagy and Sensitizes Cancer Cells to Nutrient Stress” (iScience, 2018).
